Assay results published in ChEMBL document CHEMBL3352718, “CB2-selective cannabinoid receptor ligands: synthesis, pharmacological evaluation, and molecular modeling investigation of 1,8-Naphthyridin-2(1H)-one-3-carboxamides” (J Med Chem, 2014).

Key:
[1] = molecular target: Cannabinoid receptor 1 (Homo sapiens, UniProt P21554); experiment: Displacement of [3H]CP-55,940 from human recombinant CB1R expressed in HEK-293 cells after 90 mins by liquid scintillation counting; design: species or system HEK293
Cannabinoid receptor 1, sequence (P21554 whole entry): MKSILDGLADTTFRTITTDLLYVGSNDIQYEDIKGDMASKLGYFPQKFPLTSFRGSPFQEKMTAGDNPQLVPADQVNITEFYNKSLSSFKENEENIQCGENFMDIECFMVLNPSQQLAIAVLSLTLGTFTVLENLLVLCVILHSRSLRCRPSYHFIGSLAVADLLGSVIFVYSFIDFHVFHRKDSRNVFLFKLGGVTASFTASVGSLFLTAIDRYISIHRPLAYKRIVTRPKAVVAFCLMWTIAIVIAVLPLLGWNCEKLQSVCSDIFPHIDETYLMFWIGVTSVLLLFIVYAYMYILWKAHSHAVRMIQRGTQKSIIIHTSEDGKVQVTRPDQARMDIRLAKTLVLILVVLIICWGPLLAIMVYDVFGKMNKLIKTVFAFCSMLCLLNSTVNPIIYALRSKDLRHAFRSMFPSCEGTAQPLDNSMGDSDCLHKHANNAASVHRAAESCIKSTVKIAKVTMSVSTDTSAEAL

[2] = molecular target: T1, Cannabinoid receptor 2 (Homo sapiens, UniProt P34972); experiment: Displacement of [3H]CP-55,940 from human recombinant CB2R expressed in HEK-293 cells after 90 mins by liquid scintillation counting; design: species or system HEK293
T1 sequence (P34972 whole entry): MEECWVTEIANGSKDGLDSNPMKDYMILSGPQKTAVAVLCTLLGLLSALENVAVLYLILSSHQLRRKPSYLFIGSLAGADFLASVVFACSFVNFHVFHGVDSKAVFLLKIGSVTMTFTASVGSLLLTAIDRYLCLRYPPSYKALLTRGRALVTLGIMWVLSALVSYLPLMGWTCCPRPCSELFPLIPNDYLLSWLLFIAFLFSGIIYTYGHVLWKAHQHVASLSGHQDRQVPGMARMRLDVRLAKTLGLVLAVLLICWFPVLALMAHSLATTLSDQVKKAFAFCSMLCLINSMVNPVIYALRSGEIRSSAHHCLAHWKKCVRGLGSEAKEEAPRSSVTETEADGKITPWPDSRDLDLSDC

[3] = test system: HEK293; experiment: Selectivity ratio of Ki for human recombinant CB1R expressed in HEK-293 cells to Ki for human recombinant CB2R expressed in HEK-293 cells; type: cell-based
[4] = molecular target: T1, Cannabinoid receptor 2; experiment: Agonist activity at human recombinant CB2R expressed in U2OS cells assessed as beta-arrestin-GFP binding to receptor […] by fluorescent microscopy; type: cell-based
[5] = molecular target: T1, Cannabinoid receptor 2; experiment: Agonist activity at human recombinant CB2R expressed in […] U2OS cells assessed as reduction in forskolin-mediated cAMP level after 30 mins by time-resolved fluorescence assay; type: functional, cell-based
Method in brief: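 hCB2R-expressing U2OS cells in HBSS stimulation buffer with 0.1% BSA, 0.5 mM IBMX and 5 mM HEPES, pH 7.4, at 3000 cells/well. Cells treated with forskolin (10 μM final) and various ligand concentrations for 30 min at room temperature. cAMP measured by LANCE TR-FRET (Eu-cAMP tracer plus ULight antibody, 1 h in the dark, 615/665 nm) against a cAMP standard curve. Three experiments in triplicate.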

[6] = molecular target: T1, Cannabinoid receptor 2; experiment: Antagonist activity at human recombinant CB2R expressed in U2OS cells assessed as inhibition of WIN-55212-induced beta-arrestin-GFP binding to receptor preincubated for 15 mins by fluorescent microscopy; type: cell-based
Method in brief: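 Same βarr2-GFP redistribution set-up in hCB2R U2OS cells on coverslips. […] Fixed in 4% paraformaldehyde, imaged by fluorescence microscopy. […] Three experiments in duplicate.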

[7] = molecular target: T1, Cannabinoid receptor 2; experiment: Antagonist activity at human recombinant CB2R expressed in WIN-55212-stimulated U2OS cells assessed as increase in forskolin-mediated cAMP level after 30 mins by time-resolved fluorescence assay; type: functional, cell-based

| SMILES | Ki [1] [nM] | Ki [2] [nM] | Ratio Ki [3] | other results |
| --- | --- | --- | --- | --- |
| COc1ccc(-c2cnc3c(c2)cc(C(=O)NC2CCC(C)CC2)c(=O)n3Cc2ccc(F)cc2)cc1 (stereo not drawn) | 3260 | 3.83 | 851 |  |
| COC(=O)CCCCn1c(=O)c(C(=O)NC2CCC(C)CC2)cc2cccnc21 (stereo not drawn) | > 10000 | 27.1 |  |  |
| CC1CCC(NC(=O)c2cc3cccnc3n(CCN3CCOCC3)c2=O)CC1 (stereo not drawn) |  |  | 526 | EC50 [4]: 17.6 nM; EC50 [5]: 28 nM |
| CC1CCC(NC(=O)c2cc3cccnc3n(CCCCCO)c2=O)CC1 (stereo not drawn) | > 10000 | 3.6 |  |  |
| CC1CCC(NC(=O)c2cc3cccnc3n(CCCCF)c2=O)CC1 (stereo not drawn) | 1010 | 1.36 | 743 | IC50 [2]: 5.35 nM; EC50 [4]: 21.8 nM; EC50 [5]: 20.6 nM |
| CC1CCC(NC(=O)c2cc3cccnc3n(CCCO)c2=O)CC1 (stereo not drawn) | > 10000 | 129 |  |  |
| CC1CCC(NC(=O)c2cc3cccnc3n(CCCCC(=O)O)c2=O)CC1 (stereo not drawn) | > 10000 | 1340 |  |  |
| CC1CCC(NC(=O)c2cc3cccnc3n(Cc3ccc(F)cc3)c2=O)CC1 (stereo not drawn) |  |  | 222 | IC50 [2]: 1.37 nM; EC50 [4]: 29.6 nM; EC50 [5]: 29.6 nM |
| C[C@H]1CC[C@@H](NC(=O)c2cc3cc(-c4ccco4)cnc3n(Cc3ccc(F)cc3)c2=O)CC1 | 4060 | 0.27 | 15000 |  |
| CC1CCC(NC(=O)c2cc3cc(-c4cccs4)cnc3n(CCN3CCOCC3)c2=O)CC1 (stereo not drawn) | 32.7 | 0.17 | 192 |  |
| CC1CCC(NC(=O)c2cc3cccnc3n(CCCC(=O)O)c2=O)CC1 (stereo not drawn) | > 10000 | 2470 |  |  |
| CC1CCC(NC(=O)c2cc3cccnc3n(CCO)c2=O)CC1 (stereo not drawn) | > 10000 | 2100 |  |  |
| CC1CCC(NC(=O)c2cc3cccnc3n(CCCCO)c2=O)CC1 (stereo not drawn) | > 10000 | 53.3 |  | IC50 [2]: 210 nM; EC50 [4]: 23.7 nM |
| C[C@H]1CC[C@H](NC(=O)c2cc3cc(-c4cccs4)cnc3n(Cc3ccc(F)cc3)c2=O)CC1 | 430 | 65.6 | 6.5 |  |
| CCCCn1c(=O)c(C(=O)NC2CCC(C)CC2)cc2cccnc21 (stereo not drawn) | 2310 | 3.9 | 593 |  |
| CC1CCC(NC(=O)c2cc3cccnc3n(CCCCCCF)c2=O)CC1 (stereo not drawn) | 35.7 | 1.46 | 24.4 |  |
| CC1CCC(NC(=O)c2cc3cc(-c4ccc(F)cc4)cnc3n(Cc3ccc(F)cc3)c2=O)CC1 (stereo not drawn) | > 10000 | 2.17 |  |  |
| C[C@H]1CC[C@@H](NC(=O)c2cc3cc(-c4cccs4)cnc3n(Cc3ccc(F)cc3)c2=O)CC1 | 472 | 0.96 | 491 |  |

| SMILES | Ki [1] [nM] | Ki [2] [nM] | Ratio Ki [3] | other results |
| --- | --- | --- | --- | --- |
| CC1CCC(NC(=O)c2cc3cc(-c4ccco4)cnc3n(Cc3ccc(F)cc3)c2=O)CC1 (stereo not drawn) | 3440 | 0.67 | 5140 |  |
| CC1CCC(NC(=O)c2cc3cccnc3n(CCCCCF)c2=O)CC1 (stereo not drawn) | 22.6 | 0.56 | 40.3 |  |
| CC1CCC(NC(=O)c2cc3cccnc3n(CCCCCCO)c2=O)CC1 (stereo not drawn) | > 10000 | 18 |  |  |
| CC1CCC(NC(=O)c2cc3cc(-c4ccco4)cnc3n(CCN3CCOCC3)c2=O)CC1 (stereo not drawn) | 52.9 | 0.35 | 151 |  |
| COc1ccc(-c2cnc3c(c2)cc(C(=O)NC2CCC(C)CC2)c(=O)n3CCN2CCOCC2)cc1 (stereo not drawn) | > 10000 | 1.47 |  | IC50 [6]: 54 nM; IC50 ([7]; u2os): ND(Insoluble) |
| C[C@H]1CC[C@H](NC(=O)c2cc3cc(Br)cnc3n(Cc3ccc(F)cc3)c2=O)CC1 | 166 | 1.12 | 148 |  |
| CC1CCC(NC(=O)c2cc3cc(Br)cnc3n(CCN3CCOCC3)c2=O)CC1 (stereo not drawn) | 750 | 1.26 | 595 | IC50 [6]: 32.1 nM; IC50 ([7]; read-out: IC50): 59.6 nM |
| CC1CCC(NC(=O)c2cc3cccnc3n(CCC(=O)O)c2=O)CC1 (stereo not drawn) | > 10000 | 1390 |  |  |
| CCOC(=O)CCCn1c(=O)c(C(=O)NC2CCC(C)CC2)cc2cccnc21 (stereo not drawn) | > 10000 | 62.6 |  |  |
| C[C@H]1CC[C@H](NC(=O)c2cc3cc(-c4ccco4)cnc3n(Cc3ccc(F)cc3)c2=O)CC1 | > 10000 | 94.2 | > 106 |  |
| CCCCCn1c(=O)c(C(=O)NC2CCC(C)CC2)cc2cccnc21 (stereo not drawn) | 908 | 2.82 | 322 |  |
| CCCC(C)(C)c1ccc2c(c1)OC(C)(C)[C@@H]1CC=C(C)C[C@@H]21 |  |  | 226 |  |
| CC1CCC(NC(=O)c2cc3cc(-c4cccs4)cnc3n(Cc3ccc(F)cc3)c2=O)CC1 (stereo not drawn) | 3280 | 1.85 | 1770 |  |
| C[C@H]1CC[C@@H](NC(=O)c2cc3cc(Br)cnc3n(Cc3ccc(F)cc3)c2=O)CC1 | 121 | 0.12 | 1010 |  |
| CC1CCC(NC(=O)c2cc3cc(Br)cnc3n(Cc3ccc(F)cc3)c2=O)CC1 (stereo not drawn) | 96.1 | 0.18 | 534 | IC50 [2]: 0.72 nM; IC50 [6]: 31.6 nM; IC50 ([7]; u2os): ND(Insoluble) |
| CCOC(=O)CCn1c(=O)c(C(=O)NC2CCC(C)CC2)cc2cccnc21 (stereo not drawn) | > 10000 | 176 |  |  |
| CC1CCC(NC(=O)c2cc3cc(-c4ccc(F)cc4)cnc3n(CCN3CCOCC3)c2=O)CC1 (stereo not drawn) | 66.7 | 0.68 | 98 |  |
